Results reported in PMC4608253 (Journal of chromatography. B, Analytical technologies in …, 2015).
Read-outs that look alike come from different tables or passages of the source.

Columns and labels:
in vivo = format: in vivo, A/J mice; settings: for concentration in the PK study: oral XCHT 500 mg/kg; for detected in the blood: mice, oral XCHT extract 0.5 g/kg
[1] = format: physicochemical, mice; settings: for Accuracy (RE, %) 25°C for 6 h / Accuracy (RE, %) Frozen for 30 days: stability in mice plasma/blood QC sample; for Accuracy (RE, %) Frozen for 30 days: −80°C; for Accuracy (RE, %) 4°C for 24 h: stability, extracted QC sample in auto-sampler
Summary of the method: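 Blank mouse blood spiked with analytes and vitamin C, then extracted with methanol containing daidzein internal standard (0.5 μM) by 1 min vortex. Spun at 20,000 × g for 15 min and dried under air. Three replicates per QC level were held unextracted at 25°C for 6 h, at −80°C for 30 days, or extracted in the 4°C autosampler for 24 h. Analysed by UPLC-MS/MS (C18, formic acid/acetonitrile, positive MRM); accuracy as RE.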

[2] = male, A/J, mouse, whole blood, po, 0.5 g/kg
[3] = male, A/J, mouse, whole blood, po, 500 mg/kg
[4] = male A/J mouse, oral XCHT extract 500 mg/kg, blood, mean±SD, n=6
[5] = male A/J mouse, oral XCHT extract 500 mg/kg, blood, median (min~max), n=6

Row | SMILES | Accuracy (RE, %) 25°C for 6 h ([1]; spiked concentration 0.488) | Accuracy (RE, %) 25°C for 6 h ([1]; spiked concentration 62.5) | Accuracy (RE, %) 25°C for 6 h ([1]; spiked concentration 500) | Accuracy (RE, %) Frozen for 30 days ([1]; spiked concentration 0.488) | Accuracy (RE, %) Frozen for 30 days ([1]; spiked concentration 62.5) | Accuracy (RE, %) Frozen for 30 days ([1]; spiked concentration 500) | Accuracy (RE, %) 4°C for 24 h ([1]; spiked concentration 0.488) | Accuracy (RE, %) 4°C for 24 h ([1]; spiked concentration 62.5) | Accuracy (RE, %) 4°C for 24 h ([1]; spiked concentration 500) | AUC(0-inf) (in vivo; [3]) | AUC(0-t) (in vivo; [3]) | Cmax (in vivo; [3]) | half-life (in vivo; [3]) | detected in the blood (in vivo) | Accuracy (RE, %) 25°C for 6 h ([1]; spiked concentration 6.25) | Accuracy (RE, %) Frozen for 30 days ([1]; spiked concentration 6.25) | Accuracy (RE, %) 4°C for 24 h ([1]; spiked concentration 6.25) | further results
1 | CC(C)=CCC[C@](C)(O[C@@H]1O[C@H](CO)[C@@H](O)[C@H](O)[C@H]1O)[C@H]1CC[C@]2(C)[C@@H]1[C@H](O)C[C@@H]1[C@@]3(C)CC[C@H](O[C@@H]4O[C@H](CO)[C@@H](O)[C@H](O)[C@H]4O[C@@H]4O[C@H](CO)[C@@H](O)[C@H](O)[C@H]4O)C(C)(C)[C@@H]3CC[C@]12C [Rd, Ginsenoside Rd] | 13.3% | −3.7% | −7.1% | 11.6% | 11.4% | 12.2% | −4% | 12.8% | 12.3% | – | – | – | – | – | – | – | – | concentration in the PK study (in vivo; A/J mice, blood, time 360 min): 5.07±6.67; concentration in the PK study (in vivo; A/J mice, blood, time 720 min): 6.23±7.96; concentration in the PK study (in vivo; A/J mice, blood, time 1440 min): 5.20±7.64
2 | O=c1cc(-c2ccccc2)oc2cc(O)c(O)c(O)c12 [Baicalein, baicalein] | – | 9.9% | 0.7% | – | −14.5% | 9% | – | −14% | 13.1% | 0.119 ± 0.0338 µM·h | 0.0854 ± 0.026 µM·h | 32.7 ± 15 nM | 6.85 ± 4.32 h | detected | – | – | – | Tmax (in vivo; [2]): 0.083 h; Tmax (in vivo; [3]): 0.083 h; Accuracy (RE, %) 25°C for 6 h ([1]; spiked concentration 3.9): 10.3%; Accuracy (RE, %) Frozen for 30 days ([1]; spiked concentration 3.9): −11.4%; Accuracy (RE, %) 4°C for 24 h ([1]; spiked concentration 3.9): 12.3%
3 | CC(C)=CCC[C@](C)(O)[C@H]1CC[C@]2(C)[C@@H]1[C@H](O)C[C@@H]1[C@@]3(C)CC[C@H](O[C@@H]4O[C@H](CO)[C@@H](O)[C@H](O)[C@H]4O[C@@H]4O[C@H](CO)[C@@H](O)[C@H](O)[C@H]4O)C(C)(C)[C@@H]3CC[C@]12C [Rg3, ginsenoside Rg3] | 9.2% | – | −4.3% | 8.0% | – | 0.4% | 1.57% | – | 0.4% | – | – | – | – | – | 9.2% | 8.0% | 8.64% | concentration in the PK study (in vivo; A/J mice, blood, time 5 min): 1.33±0.48; concentration in the PK study (in vivo; A/J mice, blood, time 30 min): 3.74±3.73; concentration in the PK study (in vivo; A/J mice, blood, time 360 min): 1.61±0.53
4 | CC(C)=CCC[C@](C)(O[C@@H]1O[C@H](CO)[C@@H](O)[C@H](O)[C@H]1O)[C@H]1CC[C@]2(C)[C@@H]1[C@H](O)C[C@@H]1[C@@]3(C)CC[C@H](O)C(C)(C)[C@@H]3[C@@H](O[C@@H]3O[C@H](CO)[C@@H](O)[C@H](O)[C@H]3O)C[C@]12C [Rg1, ginsenoside Rg1] | 14.8% | 7.4% | 8.5% | 7.2% | 9.2% | 12.5% | 4.7% | 10.1% | 12.12% | – | – | – | – | – | – | – | – | concentration in the PK study (in vivo; A/J mice, blood, time 15 min): 0.80±0.50; concentration in the PK study (in vivo; A/J mice, blood, time 480 min): 1.16±0.29
5 | COc1c(O[C@@H]2O[C@H](C(=O)O)[C@@H](O)[C@H](O)[C@H]2O)cc(O)c2c(=O)cc(-c3ccccc3)oc12 [Wogonoside, wogonoside] | 14.1% | 8.5% | 1.4% | −10.9% | 10.1% | 11.2% | 2.3% | 15.1% | 12.6% | – | – | – | – | detected | – | – | – | AUC0-∞ (in vivo; [4]): 1.55574 ± 0.12091 µM·h; AUC(0-t) (in vivo; [4]): 1.44654 ± 0.33091 µM·h; Cmax (in vivo; [4]): 174 ± 42.1 nM; t1/2 (in vivo; [4]): 4.77 ± 1.24 h; Tmax (in vivo; [5]): 1.625 (0.083~3) h; Tmax (in vivo; mean±SD, A/J mice, oral XCHT 0.5 g/kg): 1.58 ± 1.63 h
6 | C[C@H]1O[C@@H](O[C@H]2CC[C@@]3(C)[C@@H](CC[C@]4(C)[C@@H]3C=C[C@]35OC[C@@]6(CCC(C)(C)C[C@H]63)[C@H](O)C[C@]54C)[C@]2(C)CO)[C@H](O)[C@@H](O[C@@H]2O[C@H](CO)[C@@H](O)[C@H](O)[C@H]2O)[C@H]1O [SSd, saikosaponin d] | – | – | – | – | – | – | – | – | – | – | – | – | – | detected | −13.0% | 12.5% | 13.1% | AUC0-∞ (in vivo; [4]): 0.02584 ± 0.0185 µM·h; AUC(0-t) (in vivo; [4]): 0.02584 ± 0.0185 µM·h; Cmax (in vivo; [4]): 3.42 ± 0.74 nM; t1/2 (in vivo; [4]): 12.18 ± 5.32 h; Tmax (in vivo; [5]): 0.50 (0.125~0.5) h; Accuracy (RE, %) 25°C for 6 h ([1]; spiked concentration 0.049): 6.8%; Accuracy (RE, %) 25°C for 6 h ([1]; spiked concentration 50): 2.4%; Accuracy (RE, %) Frozen for 30 days ([1]; spiked concentration 0.049): 8.7%; Accuracy (RE, %) Frozen for 30 days ([1]; spiked concentration 50): 15.0%; Accuracy (RE, %) 4°C for 24 h ([1]; spiked concentration 0.049): −19%; Accuracy (RE, %) 4°C for 24 h ([1]; spiked concentration 50): 14.5%
7 | O=C1C[C@@H](c2ccc(O[C@@H]3O[C@H](CO)[C@@H](O)[C@H](O)[C@H]3O)cc2)Oc2cc(O)ccc21 [Liquiritin] | 7.3% | 5.5% | 12.7% | 13.9% | 13.8% | 10.9% | 14.4% | 15% | 12.8% | 0.137 ± 0.0417 µM·h | 0.137 ± 0.0417 µM·h | 48.7 ± 38.2 nM | 9.33 ± 3.42 h | detected | – | – | – | –
8 | O=C(O)[C@H]1O[C@@H](Oc2cc3oc(-c4ccccc4)cc(=O)c3c(O)c2O)[C@H](O)[C@@H](O)[C@@H]1O [Baicalin, baicalin] | – | −5.3% | 1.1% | – | 14.1% | 4.9% | – | 14.8% | 5.2% | 9.71 ± 0.709 µM·h | 8.96 ± 2.08 µM·h | 787 ± 123 nM | 3.11 ± 0.95 h | detected | – | – | – | Tmax (in vivo; [2]): 2.13 ± 1.18 h; Tmax (in vivo; [3]): 2.57 h; Accuracy (RE, %) 25°C for 6 h ([1]; spiked concentration 3.9): −5.7%; Accuracy (RE, %) Frozen for 30 days ([1]; spiked concentration 3.9): 6.7%; Accuracy (RE, %) 4°C for 24 h ([1]; spiked concentration 3.9): 3.8%
9 | C[C@H]1O[C@@H](O[C@H]2CC[C@@]3(C)[C@@H](CC[C@]4(C)[C@@H]3C=C[C@]35OC[C@@]6(CCC(C)(C)C[C@H]63)[C@@H](O)C[C@]54C)[C@]2(C)CO)[C@H](O)[C@@H](O[C@@H]2O[C@H](CO)[C@@H](O)[C@H](O)[C@H]2O)[C@H]1O [SSa, saikosaponin a] | – | – | – | – | – | – | – | – | – | – | – | – | – | – | −1.5% | 10.8% | 12% | concentration in the PK study (in vivo; A/J mice, blood, time 5 min): 0.69±0.26; concentration in the PK study (in vivo; A/J mice, blood, time 15 min): 1.17±0.88; concentration in the PK study (in vivo; A/J mice, blood, time 30 min): 1.02±0.75; concentration in the PK study (in vivo; A/J mice, blood, time 60 min): 1.15±0.77; concentration in the PK study (in vivo; A/J mice, blood, time 120 min): 0.85±0.51; Accuracy (RE, %) 25°C for 6 h ([1]; spiked concentration 0.39): 0.7%; Accuracy (RE, %) 25°C for 6 h ([1]; spiked concentration 50): 7.4%; Accuracy (RE, %) Frozen for 30 days ([1]; spiked concentration 0.39): −6.7%; Accuracy (RE, %) Frozen for 30 days ([1]; spiked concentration 50): 12.1%; Accuracy (RE, %) 4°C for 24 h ([1]; spiked concentration 0.39): −7.4%; Accuracy (RE, %) 4°C for 24 h ([1]; spiked concentration 50): 10.6%
